Measurements from PubChem BioAssay AID2052 (NMMLSC, 2009).
The whole screen tested about 330,000 compounds, of which about 220 (0.067%) were called active.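 How the source made its calls: active means response, share of CD8 T cells binding vesicles, and their 90th percentile fluorescence all below set limits (cut at about 80% in these data, passing the limit was not always enough); inactive means the rest, inconclusive results apart.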 Only a selection was taken, and actives are over-represented in it overall.

assay: modulators of CD8 T cell-vesicle binding, primary screen, mouse 2C CD8+ T cells, flow cytometry (AID 2052); conditions: 2C CD8+ T cell-vesicle binding, at 7 µM, stronger effect = lower value; double positive events: measured here: CD8+ vesicle-bound cell fraction;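 on double positive events: binding gate set so that unloaded-vesicle control wells show 10% double positive cells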;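 on response (vesicle binding): values below 100% mean blocked vesicle binding to the CD8+ T cells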
How it was run: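 Benchmarks: naked versus QL9-loaded vesicles / Assay system: purified 2C TCR transgenic mouse naive CD8+ T cells / Technique: high-throughput flow cytometry with anti-B7-1 and anti-CD8 staining / Timing: Cell–vesicle co-incubation 1.5 h at 37 °C, staining 20 min on ice / Read-out: percent CD8+ FL2 mean versus row control / Probe or stimulus: QL9-loaded Drosophila micro-vesicles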

SMILES	double positive events [%]	response (vesicle binding)
Cc1cc(C)c(S(=O)(=O)c2cc(F)ccc2C)c(=O)[nH]1	44.2	185% (inactive)
CCc1ccc(-n2c(SCc3cc(=O)n4cc(Br)ccc4n3)nc3[nH]ncc3c2=O)cc1	30.8	314% (inactive)
CC1(C)C[C@H]2C3=CCC4[C@@]5(C)CC[C@H](O)[C@](C)(CO)C5CC[C@@]4(C)[C@]3(C)C[C@@H](O)[C@@]2(CO)[C@@H](O)[C@@H]1O (some centres not stated)	14.8	534% (inactive)
CS(=O)(=O)N1CCc2cc(C(=O)Nc3ccccc3Br)ccc21	35.6	198% (inactive)
CCc1nc2ccccc2c(C(=O)OC2CCCCC2=O)c1C (configuration not stated)	48.4	288% (inactive)
CCCCCC1CCC(c2nnc(SCC(C)=O)o2)CC1 (configuration not stated)	19.4	214% (inactive)
Cc1cccc(C(=O)N2CCCC(Nc3ccc(C(C)C)cc3)C2)n1 (configuration not stated)	11.9	567% (inactive)
O=C(NCc1ccncc1)C1CCCN(S(=O)(=O)c2ccc(Br)cc2)C1 (configuration not stated)	50.3	342% (inactive)
O=C(c1ccc2c(c1)OCO2)N1CCN(C(=O)c2ccco2)CC1	35.9	148% (inactive)
CCOC(=O)c1ccccc1NC(=S)N1CCC(C(N)=O)CC1	33.7	285% (inactive)
CCCn1cc(S(=O)(=O)c2ccc(C)cc2)c(=O)c2cc(OCC)ccc21	38.4	435% (inactive)
O=C1C=C(c2cccc(Br)c2)C[C@@H](c2ccc(F)cc2)C1	26	405% (inactive)
CSc1sc(C(=O)NNC(=O)c2ccc(Cl)cc2)c2c1C=CCC2	57.7	168% (inactive)
O=C1C(=O)N(CCN2CCOCC2)C(c2cccc(Cl)c2)/C1=C(/O)c1ccc2c(c1)OCO2 (configuration not stated)	10.1	653% (inactive)
CC(C)OP(=O)(OC(C)C)C(Nc1ccccc1)c1cccc([N+](=O)[O-])c1 (configuration not stated)	20.7	684% (inactive)
CCN(CC(=O)Nc1c(F)cccc1F)C(=O)CN1c2cccc3cccc(c23)S1(=O)=O	43.4	247% (inactive)
CC(=O)c1cc(-c2ccccc2)n(CCC(=O)NC2CCCCCC2)c1C	47.9	183% (inactive)
Cc1cc(Cl)ccc1C(=O)C1CCCN(C(=O)CCN2CCCO2)C1 (configuration not stated)	23.8	257% (inactive)
Cc1c(NC(=S)Nc2ccccc2)c(=O)n(-c2ccccc2)n1C	28	297% (inactive)
Cc1c(OC(C)C(=O)NCC2CCC(C(=O)O)CC2)ccc2c1oc(=O)c1ccccc12 (configuration not stated)	55.9	184% (inactive)
COc1cc(/C=C/C(=O)N2CCc3ccccc3C2)cc(OC)c1OC	39.9	216% (inactive)

SMILES	double positive events [%]	response (vesicle binding)
Cc1cc(C)cc(NC(=O)NC2CCN(CC(=O)Nc3cccc(Cl)c3C)CC2)c1	43.5	437% (inactive)
CC1(C)CC(CNCCC(c2ccc(F)cc2)c2ccco2)CCO1 (configuration not stated)	39.3	172% (inactive)
Cc1sc2ncnc(N3CCC(C(=O)NNC(=O)c4ccc(F)cc4)CC3)c2c1C	64.9	227% (inactive)
CCSc1nnc(SCC(=O)NNC(=O)c2ccccc2F)s1	59.2	194% (inactive)
COc1ccc(C(=O)OCC(=O)NC(=O)CCSc2ccccc2)cc1	48.7	413% (inactive)
COc1ccc(CN(C)C(=S)Nc2ccc(Cl)cc2Cl)cc1	9.4	367% (inactive)
CCCc1c(C(=O)Nc2ccc(F)cc2)cnn1-c1ccccc1	19.3	479% (inactive)
CCOc1ccc(S(=O)(=O)NCc2ccc3c(c2)OCO3)cc1C	23.9	381% (inactive)
COc1ccc(CCNC(=O)CN(c2ccccc2)S(C)(=O)=O)cc1OC	42.8	345% (inactive)
Cc1ccc(CNC(=O)COC(=O)C2CCC2)cc1	37.4	742% (inactive)
CC1C(c2ccccc2)=[N+]([O-])C2(CCCC2)N1O (configuration not stated)	34.2	259% (inactive)
O=C(NCc1cccnc1)c1ccccc1NC(=O)c1c(F)cccc1F	21.9	104% (inactive)
CS(=O)(=O)N(CC(=O)Nc1ccc(F)cc1F)c1cccc([N+](=O)[O-])c1	31.4	763% (inactive)
CCOc1ccc2[nH]c(=O)c(C(c3nnnn3CCOC)N3CCOCC3)cc2c1 (configuration not stated)	11.4	261% (inactive)
O=C(O)c1[nH]c2ccccc2c1C(c1cccc(O)c1)c1c(C(=O)O)[nH]c2ccccc12	36.2	361% (inactive)
CCCCOc1ccc(NC(=O)CSCC(=O)OCC)cc1	29.6	186% (inactive)
COc1ccc(N(CC(=O)Nc2ccc(C)cc2C)S(=O)(=O)c2ccccc2[N+](=O)[O-])c(OC)c1	61.2	182% (inactive)
Cn1nnc(NC(=S)NC(=O)c2ccccc2)n1	30.5	556% (inactive)
COc1ccccc1C(=O)Nc1ccnn1C1CCN(C(=O)C(C)(C)C)CC1	51.4	266% (inactive)
COC(=O)C(C(=O)Nc1cccc(C)n1)C1CCCCCC1 (configuration not stated)	44.3	158% (inactive)
